Test results as given in PubChem BioAssay AID504769 (Southern Research Specialized Biocontainment Screening …, 2011).

test system: Bladder 5637 cells viability, CellTiter-Glo, 72 h; experiment: cytotoxicity in 5637 bladder cells, dose response, cytotoxicity control for bacterial capsule biogenesis inhibitors, cell-based, set 2 (AID 504769)
Outline: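 Test system: bladder carcinoma 5637 cell line; benchmarks: Hyamine as cytotoxic control, untreated cells as reference; evaluation: percent viability versus mean untreated cell control, fitted CC50; dosing: eight concentrations, 2.3–300 µM; signal: CellTiter-Glo luminescence; incubation: 72 h compound exposure; repeats: duplicates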

| SMILES | CC50 |
| --- | --- |
| O=C(Nc1nc2c(F)cc(F)cc2s1)c1ccncc1 | 71.8 µM |
| O=C(Nc1nc2c(F)cc(F)cc2s1)c1ccccc1 | 30.9 µM |
| O=C(Nc1nc2ccccc2s1)c1ccncc1 | 104 µM |
| O=C(Nc1nc2c(Cl)cc(Cl)cc2s1)c1ccccn1 | 3.55 µM |
| O=C(Nc1nc2ccc(F)cc2s1)c1ccccn1 | 3.32 µM |
| O=C(Nc1nc2c(F)cccc2s1)c1ccccn1 | 2.56 µM |
| Cc1cc(C)c2nc(NC(=O)c3ccccn3)sc2c1 | 6.19 µM |
| O=C(Nc1nc2ccccc2s1)c1cccnc1 | 129 µM |
